According to ChEMBL document CHEMBL1133476, “Nitrosothiol esters of diclofenac: synthesis and pharmacological characterization as gastrointestinal-sparing prodrugs” (J Med Chem, 2000):

What was measured:
Rattus norvegicus [1] = species on record: Rattus norvegicus; experiment: Gastric toxicity was measured in rats.; assay type: organism-based; conditions: in vivo
How it was run: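 Male Sprague-Dawley rats (180-200 g), fasted 24 h with water ad libitum. Single gavage of 100 µmol/kg at 5 mL/kg in 0.5% methocel/5% or 50% PEG-400, 5-10 rats/group. Fasting continued for 18 h, then CO₂ euthanasia. Stomach lesions scored in mm; mean ± SEM.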

Mus musculus [2] = experiment: Level of plasma diclofenac in mice after oral administration of 20 umol/kg of prodrug; assay type: ADME, organism-based; conditions: in vivo
How it was run: (§1)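 Male CD-1 mice, fasted overnight (≈17 h), given 20 µmol/kg orally by gavage as a suspension in 0.5% methocel/5% or 50% PEG-400. Ketamine/xylazine anesthesia, then cardiac-puncture heparinized blood at 30, 60 and 120 min, a separate group per time point. Plasma diclofenac measured by HPLC with UV detection against authentic standard, meclofenamic acid internal standard.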

Mus musculus [3] = species on record: Mus musculus; experiment: Analgesic effect measured as % inhibition in PBQ-induced writhing test in mice.; assay type: functional; design: concentration or dose not given beside the values
How it was run: (§2)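 Male CD-1 mice (20-25 g), fasted overnight (≈17 h) with water ad libitum. Oral gavage of 100 µmol/kg as a suspension in 0.5% methocel with 5% or 50% PEG-400, 2.5 mL/kg, at least 9 mice/group. PBQ 2 mg/kg ip at 1 h after dosing; writhes counted over 5 min, starting 5 min after PBQ. Read-out is % inhibition of writhing vs vehicle; ratio = % inhibition with the test article / % inhibition with diclofenac, both at 100 µmol/kg po.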

[4] = Activity ratio is the percent inhibition in writhing test at 100 umol/kg, po to that of diclofenac at 100 umol/kg, po administration; assay type: functional; how it was run: as §2
Rattus norvegicus [5] = experiment: Antiinflammatory effect measured as % inhibition in carrageenan induced paw edema test in rat.; assay type: functional
How it was run: (§3)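 Male Sprague-Dawley rats (200-250 g), fasted overnight (≈17 h) with water ad libitum. Dosed 100 µmol/kg by gavage at 5 mL/kg in 0.5% methocel/5% or 50% PEG-400, at least 5 rats/group. At 1 h, 50 µL of 1% carrageenan injected subplantar into the right […] paw. Paw volume read by water displacement at 0 and 3 h. Result is % inhibition of the volume increase; ratio relative to diclofenac at the same dose.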

[6] = Activity ratio is the percent inhibition of paw volume increase at 100 umol/kg, po to that of diclofenac at 100 umol/kg, po administration; assay type: functional; how it was run: as §3
Mus musculus [7] = experiment: Level of plasma diclofenac in mice after oral administration; assay type: ADME, organism-based; conditions: in vivo; how it was run: as §1

SMILES | Concentration_Plasma (Mus musculus [2]) [nM ml-1] | Gastric lesion score (Rattus norvegicus [1]) | Inhibition (Mus musculus [3]) [%] | Ratio [4] | other results
O=C(Cc1ccccc1Nc1c(Cl)cccc1Cl)OCC1(S)CCCCC1 | – | 6.7 mm | – | – | –
CN(CCCOC(=O)Cc1ccccc1Nc1c(Cl)cccc1Cl)CC1(S)CCCCC1 | – | 28.3 mm | – | – | –
CN(CCOC(=O)Cc1ccccc1Nc1c(Cl)cccc1Cl)CC1(S)CCCCC1 | – | 10.2 mm | – | – | –
CC(C)(COC(=O)Cc1ccccc1Nc1c(Cl)cccc1Cl)SN=O | 19.8 | 0.7 mm | 32 | 0.4 | –
O=C([O-])Cc1ccccc1Nc1c(Cl)cccc1Cl.[Na+] [DICLOFENAC SODIUM] | – | – | – | – | Concentration_Plasma (Mus musculus [7]): 23.9 nM ml-1
O=C(O)Cc1ccccc1Nc1c(Cl)cccc1Cl [DICLOFENAC] | – | – | 84 | – | Inhibition (Rattus norvegicus [5]): 53%

Further lines, with some results ahead:

Concentration_Plasma (Mus musculus [2]) [nM ml-1] | SMILES | Gastric lesion score (Rattus norvegicus [1]) | Inhibition (Mus musculus [3]) [%] | Ratio [4] | other results
4.5 | CCN(CCCOC(=O)Cc1ccccc1Nc1c(Cl)cccc1Cl)CC1(SN=O)CCCCC1 | – | – | – | –
5.9 | CN(CCCCOC(=O)Cc1ccccc1Nc1c(Cl)cccc1Cl)CC1(SN=O)CCCCC1 | – | – | – | –
2.4 | CN(CCCCCOC(=O)Cc1ccccc1Nc1c(Cl)cccc1Cl)CC1(SN=O)CCCCC1 | – | – | – | –
15.3 | O=NSC1(COC(=O)Cc2ccccc2Nc2c(Cl)cccc2Cl)CCCCC1 | 2 mm | 58 | 0.7 | –
6.8 | O=NSC1(CN(CCCOC(=O)Cc2ccccc2Nc2c(Cl)cccc2Cl)Cc2ccccc2)CCCCC1 | – | – | – | –
7.4 | CN(CCCOC(=O)Cc1ccccc1Nc1c(Cl)cccc1Cl)CC1(SN=O)CCCCC1 | 0.7 mm | 53 | 0.6 | Inhibition (Rattus norvegicus [5]): 58%; Ratio [6]: 1.1
13.4 | CCC(CC)(COC(=O)Cc1ccccc1Nc1c(Cl)cccc1Cl)SN=O | 0.4 mm | 95 | 1.1 | –
5.5 | CN(CCOC(=O)Cc1ccccc1Nc1c(Cl)cccc1Cl)CC1(SN=O)CCCCC1 | 1.1 mM | 70 | 0.8 | Inhibition (Rattus norvegicus [5]): 55%; Ratio [6]: 1
